# Reference: ChEMBL document CHEMBL4041524, “Synthesis and Characterization of a Novel γ-Aminobutyric Acid Type A (GABAA) Receptor Ligand That Combines Outstanding Metabolic Stability, Pharmacokinetics, and Anxiolytic Efficacy” (J Med Chem, 2016)
# The source made the active and inactive calls. No cut-off for these calls is given here.
# Assays:
# [1] = target: T1, GABA-A receptor; alpha-2/beta-3/gamma-2 (Homo sapiens) (UniProt P18507+P28472+P47869); experiment: Modulation of recombinant GABA alpha2beta3gamma2 receptor (unknown origin) expressed in Xenopus laevis oocytes assessed as change in GABA-induced EC(3 to 6) current by two-electrode voltage clamp assay; type: cell-based
# How it was run: (§1)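 Xenopus laevis oocytes expressing α1, α2, α3 or α5 β3γ2 GABAARs were recorded by two-electrode voltage clamp. Modulation of the GABA EC3-6 current (taken as 100%) was tested at 100 nM, 1 μM and 10 μM in the same cells. Values are mean ± SEM, n = 3–4.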
# [2] = target: T2, GABA-A receptor; alpha-3/beta-3/gamma-2 (Homo sapiens) (UniProt P18507+P28472+P34903); experiment: Modulation of recombinant GABA alpha3beta3gamma2 receptor (unknown origin) expressed in Xenopus laevis oocytes assessed as change in GABA-induced EC(3 to 6) current at 100 nM by two-electrode voltage clamp assay; type: cell-based; how it was run: as §1
# [3] = target: T1, GABA-A receptor; alpha-2/beta-3/gamma-2 (Homo sapiens); experiment: Modulation of recombinant GABA alpha2beta3gamma2 receptor (unknown origin) expressed in Xenopus laevis oocytes assessed as change in GABA-induced EC(3 to 6) current at 100 nM by two-electrode voltage clamp assay; type: cell-based; how it was run: as §1
# [4] = Total plasma concentration in Sprague-Dawley rat at 10 mg/kg, po measured after 15 mins by LC-MS/MS analysis; type: ADME, organism-based
# How it was run: (§2)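 Sprague-Dawley rats (n = 3 per time point) were given 10 mg/kg p.o. Total plasma concentrations were taken at 15, 30, 60 and 120 min. Brain levels of the dosed ligand and of the carboxylic acid metabolite were taken at 60 or 120 min.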
# [5] = test system: Mus musculus; experiment: Toxicity in Swiss mouse assessed as change in motor coordination by measuring number of falls from the rotating rod at 10 mg/kg, ip administered 30 mins prior to testing measured for 2 mins by rotarod test relative to control; type: organism-based; settings: in vivo
# How it was run: (§3)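 The same mice used for marble burying were placed on a rotarod at 4 r.p.m. for 2 min. No fall was scored success, one fall partial, and two falls failure.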
# [6] = target: T3, GABA-A receptor; alpha-1/beta-3/gamma-2 (Homo sapiens) (UniProt P14867+P18507+P28472); experiment: Modulation of recombinant GABA alpha1beta3gamma2 receptor (unknown origin) expressed in Xenopus laevis oocytes assessed as change in GABA-induced EC(3 to 6) current at 1 uM by two-electrode voltage clamp assay; type: cell-based; how it was run: as §1
# [7] = test system: Rattus norvegicus; experiment: Anxiolytic like activity in water-deprived Sprague-Dawley rat assessed as increase in water drinking time during punished period at 30 mg/kg, po administered 30 prior to testing by Vogel conflict test relative to vehicle control; type: functional
# How it was run: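 Water-deprived male Sprague-Dawley rats (n = 6–8) drank during unpunished and punished periods, with licking suppressed by mild shock in punished periods. Compounds were given 30 min before testing. Analysis was ANOVA with Dunnett's test.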
# [8] = Total plasma concentration in Sprague-Dawley rat at 10 mg/kg, po measured after 60 mins by LC-MS/MS analysis; type: ADME, organism-based; how it was run: as §2
# [9] = target: T3, GABA-A receptor; alpha-1/beta-3/gamma-2 (Homo sapiens); experiment: Modulation of recombinant GABA alpha1beta3gamma2 receptor (unknown origin) expressed in Xenopus laevis oocytes assessed as change in GABA-induced EC(3 to 6) current at 10 uM by two-electrode voltage clamp assay; type: cell-based; how it was run: as §1
# [10] = target: T4, GABA-A receptor; alpha-5/beta-3/gamma-2 (Homo sapiens) (UniProt P18507+P28472+P31644); experiment: Modulation of recombinant GABA alpha5beta3gamma2 receptor (unknown origin) expressed in Xenopus laevis oocytes assessed as change in GABA-induced EC(3 to 6) current at 1 uM by two-electrode voltage clamp assay; type: cell-based; how it was run: as §1
# [11] = target: T1, GABA-A receptor; alpha-2/beta-3/gamma-2 (Homo sapiens); experiment: Modulation of recombinant GABA alpha2beta3gamma2 receptor (unknown origin) expressed in Xenopus laevis oocytes assessed as change in GABA-induced EC(3 to 6) current at 10 uM by two-electrode voltage clamp assay; type: cell-based; how it was run: as §1
# [12] = test system: Brain; experiment: Drug metabolism in Sprague-Dawley rat brain assessed as (E)-8-ethynyl-6-(pyridin-2-yl)-4H-benzo[f]imidazo[1,5-a][1,4]diazepine-3-carboxylic acid formation at 10 mg/kg, po measured after 120 mins by LC-MS/MS analysis; type: ADME, organism-based; settings: in vivo, 2 h; how it was run: as §2
# [13] = test system: Liver; experiment: Metabolic stability in rat liver microsomes assessed as compound remaining at 4 uM measured after 30 mins in presence of NADPH by LC-MS/MS analysis; type: ADME, microsome; settings: 0.5 h
# How it was run: (§4)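 Human, mouse or rat liver microsomes were incubated with compound at 4 μM final for 30 min at 37 °C (n = 1). Percent of parent remaining was quantified by LC-MS/MS.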
# [14] = test system: Liver; experiment: Metabolic stability in human liver microsomes assessed as compound remaining at 4 uM measured after 30 mins in presence of NADPH by LC-MS/MS analysis; type: ADME, microsome; settings: 0.5 h; how it was run: as §4
# [15] = test system: Mus musculus; experiment: Anxiolytic-like activity in Swiss Webster mouse marble burying model of anxiety assessed as suppression of marble burying activity at 30 mg/kg, ip administered 30 mins prior to test relative to vehicle-control; type: functional, organism-based
# How it was run: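 Male NIH Swiss Webster mice (n = 10) received vehicle or compound at 10 or 30 mg/kg i.p. 30 min before marble burying testing. Sedation-like behaviour was noted by observation. Analysis was ANOVA with Dunnett's test vs vehicle.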
# [16] = target: T2, GABA-A receptor; alpha-3/beta-3/gamma-2 (Homo sapiens); experiment: Modulation of recombinant GABA alpha3beta3gamma2 receptor (unknown origin) expressed in Xenopus laevis oocytes assessed as change in GABA-induced EC(3 to 6) current by two-electrode voltage clamp assay; type: cell-based; how it was run: as §1
# [17] = target: T3, GABA-A receptor; alpha-1/beta-3/gamma-2 (Homo sapiens); experiment: Modulation of recombinant GABA alpha1beta3gamma2 receptor (unknown origin) expressed in Xenopus laevis oocytes assessed as change in GABA-induced EC(3 to 6) current by two-electrode voltage clamp assay; type: cell-based; how it was run: as §1
# [18] = test system: Mus musculus; experiment: Toxicity in Swiss mouse assessed as change in motor coordination by measuring number of falls from the rotating rod at 30 mg/kg, ip administered 30 mins prior to testing measured for 2 mins by rotarod test relative to control; type: organism-based; settings: in vivo; how it was run: as §3
# [19] = test system: Liver; experiment: Metabolic stability in mouse liver microsomes assessed as compound remaining at 4 uM measured after 30 mins in presence of NADPH by LC-MS/MS analysis; type: ADME, microsome; settings: 0.5 h; how it was run: as §4
# [20] = target: T4, GABA-A receptor; alpha-5/beta-3/gamma-2 (Homo sapiens); experiment: Modulation of recombinant GABA alpha5beta3gamma2 receptor (unknown origin) expressed in Xenopus laevis oocytes assessed as change in GABA-induced EC(3 to 6) current by two-electrode voltage clamp assay; type: cell-based; how it was run: as §1
# [21] = Total plasma concentration in Sprague-Dawley rat at 10 mg/kg, po measured after 120 mins by LC-MS/MS analysis; type: ADME, organism-based; how it was run: as §2
# [22] = Cytotoxicity against HEK293T cells assessed as viable cells measured after 18 hrs by CellTiter-Glo assay; type: cell-based, HEK-293T; settings: human, read-out: LD50
# How it was run: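 HEK293T cells were exposed to compound for 18 h (n = 4). Viable cells were quantified with CellTiter-Glo, and LD50 was derived.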
# [23] = target: T4, GABA-A receptor; alpha-5/beta-3/gamma-2 (Homo sapiens); experiment: Modulation of recombinant GABA alpha5beta3gamma2 receptor (unknown origin) expressed in Xenopus laevis oocytes assessed as change in GABA-induced EC(3 to 6) current at 10 uM by two-electrode voltage clamp assay; type: cell-based; how it was run: as §1
# [24] = Drug uptake in Sprague-Dawley rat brain at 10 mg/kg, po measured after 120 mins by LC-MS/MS analysis; type: ADME, organism-based; settings: read-out: Drug uptake; how it was run: as §2
# [25] = target: T1, GABA-A receptor; alpha-2/beta-3/gamma-2 (Homo sapiens); experiment: Modulation of recombinant GABA alpha2beta3gamma2 receptor (unknown origin) expressed in Xenopus laevis oocytes assessed as change in GABA-induced EC(3 to 6) current at 1 uM by two-electrode voltage clamp assay; type: cell-based; how it was run: as §1
# [26] = Total plasma concentration in Sprague-Dawley rat at 10 mg/kg, po measured after 30 mins by LC-MS/MS analysis; type: ADME, organism-based; how it was run: as §2
# [27] = target: T2, GABA-A receptor; alpha-3/beta-3/gamma-2 (Homo sapiens); experiment: Modulation of recombinant GABA alpha3beta3gamma2 receptor (unknown origin) expressed in Xenopus laevis oocytes assessed as change in GABA-induced EC(3 to 6) current at 1 uM by two-electrode voltage clamp assay; type: cell-based; how it was run: as §1
# [28] = target: T2, GABA-A receptor; alpha-3/beta-3/gamma-2 (Homo sapiens); experiment: Modulation of recombinant GABA alpha3beta3gamma2 receptor (unknown origin) expressed in Xenopus laevis oocytes assessed as change in GABA-induced EC(3 to 6) current at 10 uM by two-electrode voltage clamp assay; type: cell-based; how it was run: as §1
smiles,measurement,setting,value
C#Cc1ccc2c(c1)C(c1ccccn1)=NCc1c(C(=O)OCC)ncn1-2,Activity,[1],Dose-dependent effect
same,Activity,[2],119%
same,Activity,[3],111%
same,concentration at 0.25 h,[4],< 0.0122 µM
same,Activity,[5],Toxic
same,Activity,[6],147%
same,Activity,[7],inactive
same,concentration at 1 h,[8],< 0.0122 µM
same,Activity,[9],178%
same,Activity,[10],134%
same,Activity,[11],244%
same,Drug metabolism,[12],10 nM
same,Stability,[13],58%
same,Stability,[14],86%
same,Activity,[15],Active
same,Activity,[16],Dose-dependent effect
same,Activity,[17],Dose-dependent effect
same,Activity,[18],Toxic
same,Stability,[19],57%
same,Activity,[20],Dose-dependent effect
same,concentration at 2 h,[21],< 0.0122 µM
same,CC50 at 18 h,[22],> 100 µM
same,Activity,[23],158%
same,concentration at 2 h,[24],< 0.0122 µM
same,Activity,[25],207%
same,concentration at 0.5 h,[26],< 0.0122 µM
same,Activity,[27],195%
same,Activity,[28],305%
